# Data from ChEMBL document CHEMBL5131497, “Design, Synthesis, and Characterization of TNP-2198, a Dual-Targeted Rifamycin-Nitroimidazole Conjugate with Potent Activity against Microaerophilic and Anaerobic Bacterial Pathogens” (J Med Chem, 2022).
# Tests used:
# Gardnerella vaginalis [1] = assay: Antibacterial activity against Gardnerella vaginalis clinical isolate China; format: functional
# Helicobacter pylori [2] = assay: Antibacterial activity against Helicobacter pylori clinical isolate China; format: functional
# Staphylococcus aureus = assay: Antibacterial activity against Staphylococcus aureus ATCC 29213; format: functional
# Helicobacter pylori [3] = assay: Antibacterial activity against metronidazole-resistant Helicobacter pylori CB1573 harboring rdxAR16S mutant measured after 5 days by agar dilution method; format: functional; settings: CB1573, 120 h, time 5 day
# In short: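 Agar dilution per CLSI. Wild-type ATCC 700392 (CB1531) and its derivatives carry defined resistance determinants. Drugs, alone or in 1:1 molar mixtures, were diluted 2-fold from 100× stocks into Mueller–Hinton agar with aged (≥2 weeks) sheep blood (5% v/v). MIC read after 5 days at 35 °C under microaerobic conditions from a campylobacter gas-generating system.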
# Bacteroides fragilis = assay: Antibacterial activity against metronidazole-resistant Bacteroides fragilis MMX 3387; format: functional
# Phocaeicola vulgatus = assay: Antibacterial activity against metronidazole-resistant Bacteroides vulgatus 3490; format: functional
# Fusobacterium nucleatum = assay: Antibacterial activity against Fusobacterium nucleatum ATCC 25586; format: functional
# Gardnerella vaginalis [4] = assay: Antibacterial activity against Gardnerella vaginalis ATCC 14018; format: functional
# [5] = Antibacterial activity against Mobiluncus mulieris ATCC 35243; format: functional
# Peptostreptococcus sp. = assay: Antibacterial activity against Peptostreptococcus magnus ATCC 14956; format: functional
# Veillonella parvula = assay: Antibacterial activity against Veillonella parvula ATCC 17745 MMX 1272; format: functional
# [6] = Half life in C57BL/6 mouse at 5 mg/kg, iv; format: ADME, organism-based; settings: in vivo
# [7] = Clearance in C57BL/6 mouse at 5 mg/kg, iv; format: ADME, organism-based; settings: in vivo
# In short: (§1)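 Plasma PK after single intravenous or oral dosing. Mice C57BL/6 at 5 mg/kg IV or 20 mg/kg PO; Sprague–Dawley rats at 10 mg/kg IV or 50 mg/kg PO; beagle dogs at 5 mg/kg IV or 25 mg/kg PO. AUC reported in ng·h/mL. Clearance from the IV arms in mL/min·kg.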
# [8] = AUC in C57BL/6 mouse at 5 mg/kg, iv; format: ADME, organism-based; parameters: dose 5 mg/kg, route iv; settings: in vivo; in short: as §1
# [9] = Oral bioavailability in C57BL/6 mouse at 20 mg/kg; format: ADME, organism-based; settings: in vivo
# [10] = AUC in Sprague-Dawley rat at 10 mg/kg, iv; format: ADME, organism-based; parameters: dose 10 mg/kg, route iv; settings: in vivo; in short: as §1
# [11] = Half life in Beagle dog at 25 mg/kg, po; format: ADME, organism-based, Canis lupus familiaris; settings: in vivo
# In short: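 Single-dose PK of TNP-2198 was run in C57BL/6 mice (IV 5 mg/kg; PO 20 mg/kg) and beagle dogs (IV 5 mg/kg; PO 25 mg/kg). Terminal half-life (h) was derived from plasma profiles, together with Tmax, Vdss, CL, AUC and oral bioavailability.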
# [12] = AUC in Beagle dog at 5 mg/kg, iv; format: ADME, organism-based, Canis lupus familiaris; parameters: dose 5 mg/kg, route iv; settings: in vivo; in short: as §1
# [13] = Oral bioavailability in Beagle dog at 25 mg/kg; format: ADME, organism-based, Canis lupus familiaris; settings: in vivo
# [14] = Drug distribution in Sprague-Dawley rat plasma measured at 6 hrs; format: ADME, cell-free
# In short: (§2)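 Sprague–Dawley rats were dosed with TNP-2198. Concentrations were measured in plasma (ng/mL) and in tissues or contents (ng/g) at 0.5, 2, 6, 12 and 24 h after dosing. Values below the limit of quantification are reported as BLOQ.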
# [15] = Drug distribution in Sprague-Dawley rat plasma measured at 12 hrs; format: ADME, cell-free; in short: as §2
# [16] = Drug distribution in Sprague-Dawley rat plasma measured at 24 hrs; format: ADME, cell-free; settings: BLD = below limit of detection; in short: as §2
# [17] = Drug distribution in Sprague-Dawley rat vaginal secretion measured at 0.5 hrs; format: ADME, tissue-based, Vaginal fluid; settings: female, read-out: Ct; in short: as §2
# [18] = Drug distribution in Sprague-Dawley rat vaginal secretion measured at 12 hrs; format: ADME, tissue-based, Vaginal fluid; settings: female, read-out: Ct; in short: as §2
# [19] = Drug distribution in Sprague-Dawley rat vaginal tissue measured at 0.5 hrs; format: ADME, tissue-based, Vagina; settings: female, read-out: Ct; in short: as §2
# [20] = Drug distribution in Sprague-Dawley rat brain measured at 6 hrs; format: ADME, tissue-based; settings: read-out: Ct; in short: as §2
# [21] = Drug distribution in Sprague-Dawley rat brain measured at 12 hrs; format: ADME, tissue-based; settings: in vivo, BLD = below limit of detection; in short: as §2
# [22] = Drug distribution in Sprague-Dawley rat brain measured at 24 hrs; format: ADME, tissue-based; settings: in vivo, BLD = below limit of detection; in short: as §2
# [23] = Drug distribution in Sprague-Dawley rat gums measured at 2 hrs; format: ADME, tissue-based, Gingiva; settings: read-out: Ct; in short: as §2
# [24] = Drug distribution in Sprague-Dawley rat gums measured at 6 hrs; format: ADME, tissue-based, Gingiva; settings: read-out: Ct; in short: as §2
# [25] = Drug distribution in Sprague-Dawley rat stomach tissue measured at 2 hrs; format: ADME, tissue-based; settings: read-out: Ct; in short: as §2
# [26] = Drug distribution in Sprague-Dawley rat stomach tissue measured at 24 hrs; format: ADME, tissue-based; settings: read-out: Ct; in short: as §2
# [27] = Drug distribution in Sprague-Dawley rat large intestine content measured at 0.5 hrs; format: ADME, tissue-based; settings: read-out: Ct; in short: as §2
# [28] = Drug distribution in Sprague-Dawley rat large intestine tissue measured at 24 hrs; format: ADME, tissue-based; settings: read-out: Ct; in short: as §2
# Helicobacter pylori [29] = assay: Resistance development in Helicobacter pylori MMX 3719 assessed as spontaneous resistance frequency using at 1.90 x 10^8 CFU inoculum at 0.5 ug/ml; format: functional; settings: dose 0.5 µg/ml
# In short: (§3)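 H. pylori MMX 3719 exposed to 0.5, 1, 2 and 4 µg/mL drug with an inoculum of 1.90×10^8 CFU at each level. Two independent tests were run, and resistant colonies were counted and averaged. A spontaneous resistance frequency was reported for each concentration, and the MPC was taken across the concentrations tested.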
# Clostridioides difficile = assay: Resistance development in Clostridioides difficile MMX 4381 assessed as spontaneous resistance frequency using at 1.23 x 10^9 CFU inoculum at 4 ug/ml; format: functional; settings: dose 4 µg/ml
# Gardnerella vaginalis [30] = assay: Resistance development in Gardnerella vaginalis MMX 5973 assessed as spontaneous resistance frequency using at 4.50 x 10^8 CFU inoculum at 4 ug/ml; format: functional; settings: dose 4 µg/ml
# In short: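 Resistant colonies were counted at each drug concentration in two separate tests (test 1, test 2) and averaged. The spontaneous resistance frequency was taken from the mean colony count relative to the inoculum plated. Drug levels tested were 0.5, 1, 2 and 4 µg/mL, and a mutation prevention concentration (MPC) was also reported.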
# Helicobacter pylori [31] = assay: Resistance development in Helicobacter pylori MMX 3719 assessed as mutation prevention concentration using at 1.90 x 10^8 CFU inoculum; format: functional; settings: dose 0.5 µg/ml; in short: as §3
# Helicobacter pylori [32] = assay: Antibacterial activity against Helicobacter pylori infected in C57/BL6 mouse assessed as bacterial load in stomach at 5 mg/kg administered twice daily via oral gavage starting from 7 days post inoculation and administered for 7 days (reference value: 5.25 log10CFU); format: functional; settings: time 7 day
# Syrian golden hamster [33] = assay: Antibacterial activity against Clostridioides difficile UNT-103-1 infected in Syrian hamster assessed as survival at 15 to 45 mg/kg, po administered once a daily for 5 days after 18 hrs post 10 mg/kg clindamycin treatment and measured upto 21 days; format: functional, Mesocricetus auratus; settings: dose 15-45 mg/kg, time <= 21 day
# In short: (§4)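 Male Golden Syrian hamsters (80-90 g), housed singly, were gavaged with C. difficile UNT103-1 grown in sporulation medium broth and diluted to OD600 1 in prereduced broth. […] From 18 h later, drug or vehicle was given by oral gavage once daily for 5 days. Survival was recorded through day 21.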
# Syrian golden hamster [34] = assay: Antibacterial activity against Clostridioides difficile UNT-103-1 infected in Syrian hamster assessed as survival at 5 mg/kg, po administered once a daily for 5 days after 18 hrs post 10 mg/kg clindamycin treatment; format: functional, Mesocricetus auratus; settings: time 5 day; in short: as §4
structure (smiles),measurement,setting,value
CO[C@H]1/C=C/O[C@@]2(C)Oc3c(C)c(O)c4c(c3C2=O)C2=NC3(CCN(CCn5c([N+](=O)[O-])cnc5C)CC3)NC2=C(NC(=O)/C(C)=C\C=C\[C@H](C)[C@H](O)[C@@H](C)[C@@H](O)[C@@H](C)[C@H](OC(C)=O)[C@@H]1C)C4=O [RIFASUTENIZOL],MIC,Gardnerella vaginalis [1],≤ 4 ng/mL
same,MIC90,Gardnerella vaginalis [1],60 ng/mL
same,MIC,Helicobacter pylori [2],≤ 2 ng/mL
same,MIC,Staphylococcus aureus,15 ng/mL
same,MIC,Helicobacter pylori [3],≤ 2 ng/mL
same,MIC,Bacteroides fragilis,15 ng/mL
same,MIC,Phocaeicola vulgatus,30 ng/mL
same,MIC,Fusobacterium nucleatum,1 ng/mL
same,MIC,Gardnerella vaginalis [4],4 ng/mL
same,MIC,[5],1 ng/mL
same,MIC,Peptostreptococcus sp.,0.5 ng/mL
same,MIC,Veillonella parvula,2000 ng/mL
same,half-life,[6],0.8 h
same,clearance,[7],23 mL/min/kg
same,AUC,[8],3760 ng·h/mL
same,bioavailability,[9],20%
same,AUC,[10],6490 ng·h/mL
same,half-life,[11],3.4 h
same,AUC,[12],4530 ng·h/mL
same,bioavailability,[13],65%
same,concentration at 6 h,[14],1440 ng/mL
same,concentration at 12 h,[15],4.33 ng/mL
same,Cp,[16],Bld
same,concentration at 0.5 h,[17],4190 ng/g
same,concentration at 12 h,[18],366 ng/g
same,concentration at 0.5 h,[19],2800 ng/g
same,concentration at 6 h,[20],156 ng/g
same,Ct,[21],Bld
same,Ct,[22],Bld
same,concentration at 2 h,[23],6040 ng/g
same,concentration at 6 h,[24],3660 ng/g
same,concentration at 2 h,[25],72500 ng/g
same,concentration at 24 h,[26],14.4 ng/g
same,concentration at 0.5 h,[27],1480 ng/g
same,concentration at 24 h,[28],7.26 ng/g
same,Activity,Helicobacter pylori [29],<5 10^-9No_unit
same,Activity,Clostridioides difficile,<8 10^-9No_unit
same,Activity,Gardnerella vaginalis [30],<2 10^-9No_unit
same,Activity,Helicobacter pylori [31],<=0.5 ug ml-1
same,Activity,Helicobacter pylori [32],2.89 log10CFU
same,Activity,Syrian golden hamster [33],100%
same,Activity,Syrian golden hamster [34],100%
